Assay results published in ChEMBL document CHEMBL2069306, “Sequences in the HSP90 promoter form G-quadruplex structures with selectivity for disubstituted phenyl bis-oxazole derivatives” (Bioorg Med Chem Lett, 2012).

Tests used:
Nucleic Acid [1] = assay: Binding affinity to human G4 telomeric quadruplex DNA assessed as change in melting temperature at 1 uM by FRET melting assay; type: nucleic-acid assay
How it was run: (§1)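 FAM/TAMRA dual-labelled oligonucleotides diluted to 400 nM in 60 mM potassium cacodylate pH 7.4. Annealed at 95 °C for 10 min, then cooled to RT over 3–3.5 h. Compound diluted from a 1 mM stock (10% DMSO/90% 1 mM HCl) to 2× in buffer and mixed 1:1 with DNA. Fluorescence read every 0.5 °C over 30–100 °C with a 30 s hold. ΔTm from curve fitting; triplicate.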

Nucleic Acid [2] = assay: Binding affinity to human G4 telomeric quadruplex DNA assessed as change in melting temperature at 2 uM by FRET melting assay; type: nucleic-acid assay; how it was run: as §1
Nucleic Acid [3] = assay: Binding affinity to HSP90A quadruplex DNA assessed as change in melting temperature at 1 uM by FRET melting assay; type: nucleic-acid assay; settings: Homo sapiens; how it was run: as §1
Nucleic Acid [4] = assay: Binding affinity to HSP90A quadruplex DNA assessed as change in melting temperature at 2 uM by FRET melting assay; type: nucleic-acid assay; settings: Homo sapiens; how it was run: as §1
Nucleic Acid [5] = assay: Binding affinity to HSP90B quadruplex DNA assessed as change in melting temperature at 1 uM by FRET melting assay; type: nucleic-acid assay; settings: Homo sapiens; how it was run: as §1
Nucleic Acid [6] = assay: Binding affinity to HSP90B quadruplex DNA assessed as change in melting temperature at 2 uM by FRET melting assay; type: nucleic-acid assay; settings: Homo sapiens; how it was run: as §1
Nucleic Acid [7] = assay: Binding affinity to double stranded DNA assessed as change in melting temperature at 1 uM by FRET melting assay; type: nucleic-acid assay; how it was run: as §1
Nucleic Acid [8] = assay: Binding affinity to double stranded DNA assessed as change in melting temperature at 2 uM by FRET melting assay; type: nucleic-acid assay; how it was run: as §1
Nucleic Acid [9] = assay: Binding affinity to human 21-mer telomeric quadruplex F21T DNA assessed as change in melting temperature at 1 uM by FRET melting assay; type: nucleic-acid assay; how it was run: as §1
Nucleic Acid [10] = assay: Binding affinity to human 21-mer telomeric quadruplex F21T DNA assessed as change in melting temperature at 2 uM by FRET melting assay; type: nucleic-acid assay; how it was run: as §1
Nucleic Acid [11] = assay: Binding affinity to c-kit2 quadruplex DNA assessed as change in melting temperature at 1 uM by FRET melting assay; type: nucleic-acid assay; settings: Homo sapiens; how it was run: as §1
Nucleic Acid [12] = assay: Binding affinity to c-kit2 quadruplex DNA assessed as change in melting temperature at 2 uM by FRET melting assay; type: nucleic-acid assay; settings: Homo sapiens; how it was run: as §1
Nucleic Acid [13] = assay: Binding affinity to k-ras quadruplex DNA assessed as change in melting temperature at 1 uM by FRET melting assay; type: nucleic-acid assay; settings: Homo sapiens; how it was run: as §1
Nucleic Acid [14] = assay: Binding affinity to k-ras quadruplex DNA assessed as change in melting temperature at 2 uM by FRET melting assay; type: nucleic-acid assay; settings: Homo sapiens; how it was run: as §1
A549 = assay: Antiproliferative activity against human A549 cells after 96 hrs by neubauer haemocytometer analysis; type: functional, cell-based; settings: in the assay text read “sulforhodamine B assay” for “neubauer haemocytometer analysis”
How it was run: (§2)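 Cancer lines seeded at 1000–4000 cells/well and WI38 fibroblasts at 6000/well, then grown 24 h. Compound added over a concentration range for 96 h. Cells fixed with 10% TCA (30 min, 4 °C), stained with 0.4% sulforhodamine B (15 min, RT), dye solubilized in 10 mM Tris base, A540 read. Normalized to untreated cells; IC50 interpolated at 50% absorbance. Triplicate.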

MCF7 = assay: Antiproliferative activity against human MCF7 cells after 96 hrs by neubauer haemocytometer analysis; type: functional, cell-based; settings: in the assay text read “sulforhodamine B assay” for “neubauer haemocytometer analysis”; how it was run: as §2
[15] = Antiproliferative activity against human RCC4 cells after 96 hrs by neubauer haemocytometer analysis; type: functional, cell-based; settings: in the assay text read “sulforhodamine B assay” for “neubauer haemocytometer analysis”; how it was run: as §2
[16] = Antiproliferative activity against human 786-O cells after 96 hrs by neubauer haemocytometer analysis; type: functional, cell-based; settings: 786-0; in the assay text read “sulforhodamine B assay” for “neubauer haemocytometer analysis”; how it was run: as §2
MIA PaCa-2 = assay: Antiproliferative activity against human MIAPaCa2 cells after 96 hrs by neubauer haemocytometer analysis; type: functional, cell-based; settings: in the assay text read “sulforhodamine B assay” for “neubauer haemocytometer analysis”; how it was run: as §2
WI-38 = assay: Antiproliferative activity against human WI38 cells after 96 hrs by neubauer haemocytometer analysis; type: cell-based; settings: in the assay text read “sulforhodamine B assay” for “neubauer haemocytometer analysis”; how it was run: as §2
duplex DNA [17] = assay: Binding affinity to duplex DNA assessed as change in melting temperature at 3 uM by FRET melting assay; settings: Homo sapiens
duplex DNA [18] = assay: as above; settings: Homo sapiens; remark: listed apart in the source
duplex DNA [19] = assay: as above; settings: Homo sapiens; remark: listed apart in the source

| ΔTm (Nucleic Acid [1]) [°C] | ΔTm (Nucleic Acid [2]) [°C] | ΔTm (Nucleic Acid [3]) [°C] | ΔTm (Nucleic Acid [4]) [°C] | ΔTm (Nucleic Acid [5]) [°C] | ΔTm (Nucleic Acid [6]) [°C] | ΔTm (Nucleic Acid [7]) [°C] | ΔTm (Nucleic Acid [8]) [°C] | Structure (SMILES) | further results |
| --- | --- | --- | --- | --- | --- | --- | --- | --- | --- |
| < 2 | 2 | 14 | 23 | 2 | 7 | 0 | 0 | CN1CCN(CCc2ccc(-c3ncc(-c4cccc(-c5cnc(-c6ccc(CCN7CCN(C)CC7)cc6)o5)c4)o3)cc2)CC1 | ΔTm (Nucleic Acid [9]): < 2 °C; ΔTm (Nucleic Acid [10]): 2 °C; ΔTm (Nucleic Acid [11]): < 2 °C; ΔTm (Nucleic Acid [12]): 2 °C; ΔTm (Nucleic Acid [13]): 7 °C; ΔTm (Nucleic Acid [14]): 17 °C; IC50 (A549): 1.02 µmol; IC50 (MCF7): 1.32 µmol; IC50 [15]: 0.94 µmol; IC50 [16]: 1.33 µmol; IC50 (MIA PaCa-2): 1.25 µmol; IC50 (WI-38): 2.59 µmol; ΔTm (duplex DNA [17]): < 1 °C; ΔTm (duplex DNA [18]): < 1 °C; ΔTm (duplex DNA [19]): < 1 °C |
| < 2 | 2 | 7 | 16 | 3 | 12 | 0 | 0 | CN1CCN(Cc2ccc(-c3ncc(-c4cccc(-c5cnc(-c6ccc(CN7CCN(C)CC7)cc6)o5)c4)o3)cc2)CC1 |  |
| 2 | 15 | 5 | 19 | 2 | 5 | 0 | 0 | c1cc(-c2cnc(-c3ccc(OCCCCN4CCCC4)cc3)o2)cc(-c2cnc(-c3ccc(OCCCCN4CCCC4)cc3)o2)c1 |  |
| < 2 | < 2 | 7 | 14 | 2 | 6 | 0 | 0 | c1cc(-c2cnc(-c3ccc(OCCN4CCCC4)cc3)o2)cc(-c2cnc(-c3ccc(OCCN4CCCC4)cc3)o2)c1 |  |
| < 2 | 2 | 8 | 8 | 8 | 9 | 1 | 1 | CC(C)N(Cc1ccc(-c2ncc(-c3cccc(-c4cnc(-c5ccc(CN(C(C)C)C(C)C)cc5)o4)c3)o2)cc1)C(C)C |  |
| < 2 | < 2 | 7 | 14 | 2 | 6 | 0 | 0 | c1cc(-c2cnc(-c3ccc(OCCCN4CCCC4)cc3)o2)cc(-c2cnc(-c3ccc(OCCCN4CCCC4)cc3)o2)c1 |  |
|  |  |  | < 5 |  | < 5 |  |  | CN1CCN(CCc2ccc(-c3ncc(-c4ccc(-c5cnc(-c6ccc(CCN7CCN(C)CC7)cc6)o5)cc4)o3)cc2)CC1 | ΔTm (Nucleic Acid [10]): < 5 °C; ΔTm (Nucleic Acid [12]): < 5 °C; ΔTm (Nucleic Acid [14]): < 5 °C |
| 2 | 6 | 7 | 14 | 2 | 4 | 0 | 0 | c1cc(-c2cnc(-c3ccc(CN4CCCC4)cc3)o2)cc(-c2cnc(-c3ccc(CN4CCCC4)cc3)o2)c1 |  |
| 3 | 7 | 8 | 9 | 9 | 11 | 1 | 1 | c1cc(-c2cnc(-c3ccc(CN4CCCCCC4)cc3)o2)cc(-c2cnc(-c3ccc(CN4CCCCCC4)cc3)o2)c1 |  |
| < 2 | < 2 | 5 | 8 | 3 | 6 | 1 | 1 | c1cc(-c2cnc(-c3cccc(CN4CCCCC4)c3)o2)cc(-c2cnc(-c3cccc(CN4CCCCC4)c3)o2)c1 |  |
| < 2 | 2 | 6 | 6 | 5 | 6 | 0 | 0 | c1cc(-c2cnc(-c3ccc(CN4CCOCC4)cc3)o2)cc(-c2cnc(-c3ccc(CN4CCOCC4)cc3)o2)c1 |  |
